Common to all, as to format: functional
In assay [1] the test system is Bacillus subtilis. The assay can be described thus: Antibacterial activity against Bacillus subtilis at MIC after 3 to 4 days. The essentials:
(§1)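 Agar well diffusion on seeded agar plates, 20 mL agar per dish, dried 1 h at 37 °C. Wells punched and loaded with test compound in DMSO at its MIC. DMSO-only control. Plates run in triplicate and kept 3-4 days at 37 °C. Inhibition zone diameter measured.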

The subject of assay [2] is Pseudomonas aeruginosa. Kind of assay: Antibacterial activity against Pseudomonas aeruginosa ATCC 27853 after 16 to 18 hrs by […].
For assay [3], the system named is Mycolicibacterium smegmatis. Kind of assay: Antitubercular activity against Mycobacterium smegmatis ATCC 19420 after 7 days by resazurin assay. The conditions noted are these: ATCC 19420, 168 h. The essentials:
(§2)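 Middlebrook 7H9 broth with 10% OADC, culture adjusted to McFarland 2. 50 µL culture added to 150 µL fresh medium. Stocks at 2 mg/mL in DMF, tested first at 1, 10 and 100 µg/mL, then at 0.3125-5 µg/mL. DMF controls. After 7 days at 37 °C, 0.01% resazurin added. Blue-to-pink change read for MIC.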

Assay [4] has as its system Mycobacterium tuberculosis. Kind of assay: Antitubercular activity against Mycobacterium tuberculosis H37Rv after 7 days by resazurin assay. The conditions noted are these: 168 h. The essentials: (§3)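 M. tuberculosis H37Rv ATCC 27294 grown in Middlebrook 7H9 broth with 10% OADC and adjusted to McFarland 2. Culture was diluted 1:4 into fresh medium. Compounds came from 2 mg/mL DMF stocks, screened first at 1, 10 and 100, then at 0.3125–5. DMF-only controls were included. After 7 days at 37 °C, 0.01% resazurin was added; a blue-to-pink change marked growth, and the MIC was read.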

The subject of assay [5] is Aspergillus flavus. The assay can be described thus: Antifungal activity against Aspergillus flavus NCIM N0.524 at MIC after 3 to 4 days. The essentials: (§4)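 Fungal suspension made by transferring a loopful of culture to 3 mL saline and seeding agar plates, 20 mL agar per dish, dried 1 h at 37 °C. Punched wells loaded with test compound in DMSO at its MIC. DMSO-only control. Triplicate plates held 3-4 days at 37 °C. Inhibition zone diameter measured.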

Assay [6] has as its system Talaromyces marneffei. The assay can be described thus: Antifungal activity against Penicillium marneffei at MIC after 3 to 4 days. The essentials: as §4
The test system of assay [7] is Staphylococcus aureus. The assay can be described thus: Antibacterial activity against Staphylococcus aureus ATCC 25923 after 16 to 18 hrs by serial plate dilution method.
The subject of assay [8] is Mycolicibacterium fortuitum. The assay can be described thus: Antitubercular activity against Mycobacterium fortuitum ATCC 19542 after 7 days by resazurin assay. Particulars: ATCC 19542, 168 h. Summed up:
as §2

Assay [9] deals with Escherichia coli. Kind of assay: Antibacterial activity against Escherichia coli ATCC 25922 at MIC after 3 to 4 days. Summed up: as §1
Assay [10] relates to Aspergillus fumigatus. Kind of assay: Antifungal activity against Aspergillus fumigatus NCIM N0.902 at MIC after 3 to 4 days. The essentials:
as §4

For assay [11], the system named is Candida albicans. The assay can be described thus: Antifungal activity against Candida albicans after 3 to 4 days by serial plate dilution method.
In assay [12] the test system is Bacillus subtilis. Kind of assay: Antibacterial activity against Bacillus subtilis after 16 to 18 hrs by […].
Assay [13] deals with Trichophyton mentagrophytes. The assay can be described thus: Antifungal activity against Trichophyton mentagrophytes after 3 to 4 days by serial plate dilution method.
Assay [14] has as its system Talaromyces marneffei. The assay can be described thus: Antifungal activity against Penicillium marneffei after 3 to 4 days by serial plate dilution method.
Assay [15] relates to Escherichia coli. The assay can be described thus: Antibacterial activity against Escherichia coli ATCC 25922 after 16 to 18 hrs by […].
The subject of assay [16] is Staphylococcus aureus. The assay can be described thus: Antibacterial activity against Staphylococcus aureus ATCC 25923 at […] after 3 to 4 days. Summed up:
as §1

Assay [17] relates to Klebsiella pneumoniae. The assay can be described thus: Antibacterial activity against Klebsiella pneumoniae after 16 to 18 hrs by […].
Assay [18] concerns Aspergillus flavus. Kind of assay: Antifungal activity against Aspergillus flavus NCIM N0.524 after 3 to 4 days by serial plate dilution method.
The subject of assay [19] is Mycobacterium tuberculosis. Kind of assay: Antitubercular activity against Mycobacterium tuberculosis H37Rv assessed as growth inhibition after 7 days by resazurin assay. Summed up:
as §3

Assay [20] relates to Pseudomonas aeruginosa. The assay can be described thus: Antibacterial activity against Pseudomonas aeruginosa ATCC 27853 at MIC after 3 to 4 days. Summed up:
as §1

Assay [21] relates to Candida albicans. Kind of assay: Antifungal activity against Candida albicans at MIC after 3 to 4 days. Summed up:
as §4

Assay [22] concerns Aspergillus fumigatus. Kind of assay: Antifungal activity against Aspergillus fumigatus NCIM N0.902 after 3 to 4 days by serial plate dilution method.
Assay [23] concerns Klebsiella pneumoniae. The assay can be described thus: Antibacterial activity against Klebsiella pneumoniae at MIC after 3 to 4 days. The essentials:
as §1

Assay [24] deals with Trichophyton mentagrophytes. The assay can be described thus: Antifungal activity against Trichophyton mentagrophytes at MIC after 3 to 4 days. Summed up:
as §4

In brackets after ≈: the same amount, converted by molar mass.

For the molecule `N#Cc1ccccc1C(=O)OCc1csc(N)n1`, the “diameter of the inhibition zone (DIZ)” value in [1] is on record as less than 10 mm; in [5] it was 11 mm; in assay [6] it was less than 10 mm; in assay [9], 16 mm; in assay [10], 11 mm; in assay [16], 11 mm. Moreover, the “diameter of the inhibition zone (DIZ)” value in [20] is 16 mm; in [21], 16 mm; in assay [23], 11 mm; in [24], less than 10 mm. Moreover, the MIC is 6.25 µg/mL (≈ 24.1 µM) in assay [2]; more than 100 µg/mL in [3]; 5 µg/mL (≈ 19.3 µM) in [4]; 12.5 µg/mL (≈ 48.2 µM) in assay [7]; more than 100 µg/mL in [8]; 6.25 µg/mL (≈ 24.1 µM) in [11]. Further, the minimal inhibitory concentration (MIC) in assay [12] turned out to be 25 µg/mL (≈ 96.4 µM); in [13], 25 µg/mL (≈ 96.4 µM); in assay [14] it was 25 µg/mL (≈ 96.4 µM); in assay [15], 6.25 µg/mL (≈ 24.1 µM); in assay [17], 12.5 µg/mL (≈ 48.2 µM); in assay [18] it was 12.5 µg/mL (≈ 48.2 µM). Also, it took 12.5 µg/mL (≈ 48.2 µM) to inhibit growth in assay [22] (MIC). For the same molecule, in assay [19], the “growth inhibition (GI)” value is recorded as less than 90%.

For the molecule `Nc1nc(COC(=O)c2cccs2)cs1`, the “diameter of the inhibition zone (DIZ)” value in assay [1] is on record as less than 10 mm; in assay [5], less than 10 mm; in [6], less than 10 mm; in assay [9], 16 mm; in assay [10], 16 mm; in assay [16], 11 mm. Also, the “diameter of the inhibition zone (DIZ)” value in assay [20] was 16 mm; in assay [21], 11 mm; in [23], less than 10 mm; in assay [24], 16 mm. In addition, the minimal inhibitory concentration (MIC) in [2] came out at 6.25 µg/mL (≈ 26 µM); in assay [3] it was 10 µg/mL (≈ 41.6 µM); in assay [4] it was 10 µg/mL (≈ 41.6 µM); in assay [7], 12.5 µg/mL (≈ 52 µM); in assay [8], 10 µg/mL (≈ 41.6 µM); in assay [11] it was 12.5 µg/mL (≈ 52 µM). The MIC in [12] was determined as 25 µg/mL (≈ 104 µM); in assay [13] it was 6.25 µg/mL (≈ 26 µM); in assay [14], 25 µg/mL (≈ 104 µM); in assay [15], 6.25 µg/mL (≈ 26 µM); in assay [17] it was 25 µg/mL (≈ 104 µM); in assay [18], 25 µg/mL (≈ 104 µM). The molecule further registered an MIC in assay [22] of 6.25 µg/mL (≈ 26 µM). For the same molecule, the “growth inhibition (GI)” value in assay [19] is on record as less than 90%.

For the molecule `Nc1nc(COC(=O)c2cccc([N+](=O)[O-])c2Cl)cs1`, the “diameter of the inhibition zone (DIZ)” value was 11 mm in [1]; less than 10 mm in assay [5]; 11 mm in assay [6]; 11 mm in [9]; less than 10 mm in [10]; 11 mm in assay [16]. Besides, the “diameter of the inhibition zone (DIZ)” value is on record as less than 10 mm in assay [20], less than 10 mm in assay [21], 16 mm in assay [23] and less than 10 mm in assay [24]. The MIC in assay [2] is 25 µg/mL (≈ 79.7 µM); in [3] it was 1 µg/mL (≈ 3.19 µM); in [4] it was 0.625 µg/mL (≈ 1.99 µM); in [7], 12.5 µg/mL (≈ 39.8 µM); in assay [8], 10 µg/mL (≈ 31.9 µM); in [11] it was 25 µg/mL (≈ 79.7 µM). Besides, the minimal inhibitory concentration (MIC) worked out at 12.5 µg/mL (≈ 39.8 µM) in [12]; 25 µg/mL (≈ 79.7 µM) in assay [13]; 12.5 µg/mL (≈ 39.8 µM) in [14]; 12.5 µg/mL (≈ 39.8 µM) in [15]; 6.25 µg/mL (≈ 19.9 µM) in assay [17]; 25 µg/mL (≈ 79.7 µM) in assay [18]. In assay [22], this molecule returned an MIC of 25 µg/mL (≈ 79.7 µM). Moreover, the “growth inhibition (GI)” value in assay [19] is 90%.

These data come from ChEMBL document CHEMBL1944562, “Design, synthesis of some new (2-aminothiazol-4-yl)methylester derivatives as possible antimicrobial and antitubercular agents” (2012).
